Columns and labels:
[1] = target: T1, Cholesterol 7-alpha-hydroxylase (Cytochrome P450 7A1) (Mus musculus, UniProt Q64505); test: In vitro percent Cholesterol 7-alpha-hydroxylase activity in mouse CF1 liver microsomes at 200 uM; parameters: species or system Microsome; details: read-out: Control
In short: (§1)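 Mouse liver enzymes assayed in vitro on 10% homogenates of CF1 male mouse liver, with test drug added at 50–200 μM. Each enzyme follows a published procedure. Protein is measured by Lowry. Activity is given as % of untreated control (X ± SD, N = 6).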

[2] = target: T1, Cholesterol 7-alpha-hydroxylase (Cytochrome P450 7A1); test: In vivo effect on Cholesterol 7-alpha-hydroxylase activity in CF1 mice after 16 days at 10 mg/kg oral dose; assay type: functional, organism-based; parameters: dose 10 mg/kg, route oral; details: read-out: Control
In short: (§2)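 CF1 male mice are dosed orally at 10–60 mg/kg per day for 16 days, with 1% CMC as the control vehicle. Liver is homogenized at 10% in 0.25 M sucrose + 0.001 M EDTA, pH 7.2. Enzymes are assayed by literature methods, with Lowry protein. Activity is given as % of control (X ± SD, N = 6), with p from Student's t test.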

[3] = target: T2, 3-hydroxy-3-methylglutaryl-coenzyme A reductase (Mus musculus) (UniProt Q01237); test: In Vitro evaluation for the CF1 liver enzyme activity on HMG-CoA reductase at concentration 50 uM
T2 sequence (whole entry): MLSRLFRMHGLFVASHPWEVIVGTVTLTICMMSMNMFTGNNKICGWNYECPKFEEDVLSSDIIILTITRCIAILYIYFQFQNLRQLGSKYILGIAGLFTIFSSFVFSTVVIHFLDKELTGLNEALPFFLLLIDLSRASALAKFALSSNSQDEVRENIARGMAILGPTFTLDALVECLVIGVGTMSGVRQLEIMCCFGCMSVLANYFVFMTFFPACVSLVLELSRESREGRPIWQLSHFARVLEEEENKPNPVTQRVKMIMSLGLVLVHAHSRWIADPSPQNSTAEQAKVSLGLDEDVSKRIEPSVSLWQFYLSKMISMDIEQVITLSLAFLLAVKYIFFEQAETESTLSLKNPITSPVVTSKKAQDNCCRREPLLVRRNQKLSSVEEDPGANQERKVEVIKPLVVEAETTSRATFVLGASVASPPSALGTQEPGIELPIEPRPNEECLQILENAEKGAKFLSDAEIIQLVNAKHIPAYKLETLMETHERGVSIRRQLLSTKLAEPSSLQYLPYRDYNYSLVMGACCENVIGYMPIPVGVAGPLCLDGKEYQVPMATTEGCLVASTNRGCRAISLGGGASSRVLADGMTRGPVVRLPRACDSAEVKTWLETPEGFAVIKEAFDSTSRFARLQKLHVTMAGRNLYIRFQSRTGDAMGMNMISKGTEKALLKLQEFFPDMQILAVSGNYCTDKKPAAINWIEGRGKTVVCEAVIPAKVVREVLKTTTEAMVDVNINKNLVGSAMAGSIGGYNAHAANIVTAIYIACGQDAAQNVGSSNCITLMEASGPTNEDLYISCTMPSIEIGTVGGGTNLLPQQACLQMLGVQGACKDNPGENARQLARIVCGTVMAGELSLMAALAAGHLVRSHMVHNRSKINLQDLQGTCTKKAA
In short: (§3)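 Liver was taken from CF1 male mice and made into 10% homogenates, which were incubated with test compound at 50, 100 or 200 µM. Each enzyme was assayed by its literature method, and protein was measured by Lowry. N = 6. Activity is expressed as % of untreated control ± SD.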

[4] = target: T3, Sterol O-acyltransferase 1 (Mus musculus) (UniProt Q61263); test: In Vitro evaluation for the CF1 liver enzyme activity on Acyl cholesterol acyltransferase at concentration 100 uM; assay type: functional, tissue-based; in short: as §3
T3 sequence (whole entry): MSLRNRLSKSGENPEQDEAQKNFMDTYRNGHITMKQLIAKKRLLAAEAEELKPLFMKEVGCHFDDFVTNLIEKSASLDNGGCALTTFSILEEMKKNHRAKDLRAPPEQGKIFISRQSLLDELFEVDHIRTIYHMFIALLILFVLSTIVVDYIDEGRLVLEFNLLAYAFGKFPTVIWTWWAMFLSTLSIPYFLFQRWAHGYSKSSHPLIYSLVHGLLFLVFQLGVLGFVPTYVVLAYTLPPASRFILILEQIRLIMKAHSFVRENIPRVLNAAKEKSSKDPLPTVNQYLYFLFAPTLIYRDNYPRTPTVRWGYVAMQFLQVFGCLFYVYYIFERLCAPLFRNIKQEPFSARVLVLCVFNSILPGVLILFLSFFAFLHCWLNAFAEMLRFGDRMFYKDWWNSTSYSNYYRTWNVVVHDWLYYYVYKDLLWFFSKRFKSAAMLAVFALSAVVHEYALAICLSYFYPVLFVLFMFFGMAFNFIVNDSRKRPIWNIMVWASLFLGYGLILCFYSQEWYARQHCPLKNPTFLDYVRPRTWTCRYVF

Mus musculus [5] = test: In Vivo effect for the hypolipidemic activity on Acetyl-CoA carboxylase in CF1 mice after 16 days administered orally at a dose of 40 mg/kg; assay type: functional; details: route oral; in short: as §2
[6] = target: T3, Sterol O-acyltransferase 1 (Mus musculus); test: In Vivo effect for the hypolipidemic activity on Acyl-COA cholesterol acyltransferase in CF1 mice after 16 days of oral administration at a dose of 60 mg/kg; assay type: functional, organism-based; parameters: dose 60 mg/kg; in short: as §2
Rattus norvegicus [7] = test: Compound was evaluated for the hypolipidemic activity at 20 mg/kg per day orally for 14 days on phospholipids content in rat feces.; assay type: functional; details: route oral
In short: (§4)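 Male Sprague–Dawley rats were dosed orally for 14 days. Liver, small intestine and a 24-h fecal collection were lipid-extracted. Extracts were assayed for cholesterol (modified Liebermann–Burchard), triglyceride (enzymatic kit), neutral lipids, phospholipids and protein. Values are % of 1% CMC vehicle control, mean ± SD, N = 6.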

Rattus norvegicus [8] = test: Compound was evaluated for the hypolipidemic activity at 20 mg/kg per day orally for 14 days on phospholipids content in rat small intestine.; assay type: functional; details: route oral; in short: as §4
Rattus norvegicus [9] = test: Compound was evaluated for the hypolipidemic activity at 20 mg/kg per day orally for 14 days on phospholipids content in rat lipoprotein chylomicron; assay type: functional; details: route oral
In short: (§5)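 Male Sprague–Dawley rats (~300 g) were dosed orally each day. Blood was drawn from the abdominal vein. Lipoprotein fractions (chylomicron, VLDL, LDL, HDL) were separated by the Hatch–Lees and Havel methods. Each fraction was assayed for cholesterol, triglyceride (enzymatic kit), neutral lipids, phospholipids and Lowry protein. Values are % of 1% CMC vehicle control, N = 6.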

Rattus norvegicus [10] = test: Compound was evaluated for the hypolipidemic activity at 20 mg/kg per day orally for 14 days on cholesterol content in rat HDL; assay type: functional; details: route oral; in short: as §5
Rattus norvegicus [11] = test: Compound was evaluated for the hypolipidemic activity at 20 mg/kg per day orally for 14 days on cholesterol content in rat VLDL; assay type: functional; details: route oral; in short: as §5
Rattus norvegicus [12] = test: Compound was evaluated for the hypolipidemic activity in Sprague-Dawley rats at a dose of 20 mg/kg orally for Serum triglyceride at 16th day; assay type: functional; details: route oral
In short: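 Sprague–Dawley male rats (~350 g) received 20 mg/kg per day orally, with 1% CMC as the vehicle control; N = 6. Tail-vein blood was taken between 8:00 and 9:30 a.m. on days 9 and 16 and spun for 3 min to obtain serum. Cholesterol was measured by a modified Liebermann–Burchard reaction and triglyceride by kit. Values are % control ± SD; significance by Student's t test.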

Mus musculus [13] = species: Mus musculus; test: In Vitro evaluation for the CF1 liver enzyme activity on phosphatidate phosphohydrolase at concentration 50 uM; in short: as §1

T1 sequence (Q64505 whole entry): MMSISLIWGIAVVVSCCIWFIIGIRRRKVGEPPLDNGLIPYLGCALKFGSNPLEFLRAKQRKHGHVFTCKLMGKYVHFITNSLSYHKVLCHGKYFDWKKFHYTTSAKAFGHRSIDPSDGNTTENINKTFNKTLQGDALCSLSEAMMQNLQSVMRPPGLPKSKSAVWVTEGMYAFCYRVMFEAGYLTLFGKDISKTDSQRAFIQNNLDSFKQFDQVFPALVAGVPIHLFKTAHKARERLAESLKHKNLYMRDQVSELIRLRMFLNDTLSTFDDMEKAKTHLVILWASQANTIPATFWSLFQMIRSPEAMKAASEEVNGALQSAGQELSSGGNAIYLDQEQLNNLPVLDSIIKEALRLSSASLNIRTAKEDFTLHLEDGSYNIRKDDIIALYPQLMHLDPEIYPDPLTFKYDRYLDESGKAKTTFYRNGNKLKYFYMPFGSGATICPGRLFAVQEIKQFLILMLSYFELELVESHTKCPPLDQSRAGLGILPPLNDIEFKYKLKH

activity at 200 µM [1]: 113%
activity at 384 h [2]: 52%
Control [3]: 107%
Control [4]: 63%
Control [6]: 48%
Control (Mus musculus [13]): 36%
Compound: COc1ccc(C2C(=O)c3ccccc3C2=O)cc1 [ANISINDIONE]
Control (Mus musculus [5]): 98%
Control (Rattus norvegicus [7]): 100%
Control (Rattus norvegicus [8]): 136%
Control (Rattus norvegicus [9]): 135%
Control (Rattus norvegicus [10]): 216%
Control (Rattus norvegicus [11]): 88%
Control (Rattus norvegicus [12]): 59%
